We go through one compound from ChEMBL document CHEMBL1629663, “Postantibiotic effects of telavancin against 16 gram-positive organisms” (Antimicrob Agents Chemother, 2009).

The structures appear in SMILES notation. Values after ≈ are worked out from the molar mass of the structure shown.

Data set [1] has as its system Staphylococcus aureus. As to the kind of experiment: Antimicrobial activity against heterogenous vancomycin-intermediate-, methicillin-resistant Staphylococcus aureus 873 by microdilution method. The class given is functional. On the technique in general: Dilution methods test growth across graded concentrations, often in twofold steps.
The subject of data set [2] is Enterococcus faecium. As to the kind of experiment: Antimicrobial activity against Enterococcus faecium HMC 588 assessed as time required to induce sub-MIC effect at 0.4 times MIC exposed for 2 hrs by plate counting method. It counts as functional. In a few lines: (§1)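 Unexposed Mueller-Hinton broth cultures (about 5 × 10^6 CFU/ml, 35°C) were handled as in the PA-SME set but without the 10× MIC pre-exposure. They were diluted 1:1,000, then given telavancin at final 0.2, 0.3 or 0.4× MIC, with a drug-free control. Viable counts were taken every 2 h until McFarland no. 1 turbidity. Effect duration comes from log10 CFU/ml-time plots; two separate experiments with new inocula.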

Data set [3] deals with Staphylococcus aureus. As to the kind of experiment: Antimicrobial activity against heterogenous vancomycin-intermediate-, methicillin-resistant Staphylococcus aureus 618 assessed as time required to induce post antibiotic sub-MIC effect at 0.4 times MIC […] by plate counting method. The class given is functional. The essentials: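 PAE was first induced with 10× MIC for 1 h at 35°C (inoculum about 5 × 10^6 CFU/ml, Mueller-Hinton broth) and ended by 1:1,000 dilution. Cultures were then split and given 0.2, 0.3 or 0.4× MIC, with one tube left without drug. Viable counts were taken before exposure, after dilution, then every 2 h until McFarland no. 1 turbidity. Two separate experiments, each with a new inoculum.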

Data set [4] concerns Enterococcus faecalis. The experiment in a line: Antimicrobial activity against Enterococcus faecalis ATCC 29212 assessed as time required to induce post antibiotic sub-MIC effect at 0.4 times MIC […] by plate counting method. It counts as functional. In a few lines:
(§2)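 Mueller-Hinton broth cultures of about 5 × 10^6 CFU/ml were pre-exposed to telavancin at 10× MIC for 1 h at 35°C, then diluted 1:1,000. Telavancin was re-added to final 0.2, 0.3 or 0.4× MIC, alongside a drug-free tube. Viable counts were taken before exposure, after dilution, then every 2 h until McFarland no. 1 turbidity. Duration comes from log10 CFU/ml-versus-time plots; two separate experiments with fresh inocula.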

A short description of data set [5]: Protein binding healthy human serum. It counts as ADME, cell-free. Particulars: read-out: PB.
The subject of data set [6] is Staphylococcus aureus. The experiment in a line: Antimicrobial activity against vancomycin-intermediate-, methicillin-resistant Staphylococcus aureus 770 by microdilution method. The class given is functional.
Data set [7] concerns Staphylococcus aureus. As to the kind of experiment: Antimicrobial activity against vancomycin-susceptible-, methicillin-resistant Staphylococcus aureus 1306 assessed as post-antibiotic effect at 10 times MIC pre-exposed to Telavancin for 1 hr by plate counting method. The class given is functional. The essentials:
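Direct colony suspensions (~5 × 10^6 CFU/ml) were exposed to 10× MIC for 1 h at 35°C with shaking in Mueller-Hinton broth, then diluted 1:1,000 to remove drug. Viable plate counts were taken before exposure, at 0 h, then every 2 h until turbidity reached McFarland 1. PAE = T − C, the time for counts to rise 1 log10 versus the unexposed control. Two separate experiments were run.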

Data set [8] has as its system Staphylococcus aureus. The experiment in a line: Antimicrobial activity against heterogenous vancomycin-intermediate-, methicillin-resistant Staphylococcus aureus 873 assessed as post-antibiotic effect at 10 times MIC pre-exposed to Telavancin for 1 hr by plate counting method. The class given is functional. In a few lines: (§3)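 Viable plate count method in Mueller-Hinton broth. Direct colony suspension inoculum of about 5 × 10^6 CFU/ml was exposed to 10× MIC for 1 h at 35°C in a shaking water bath, then diluted 1:1,000 to remove drug. Counts were taken before exposure, at 0 h, then every 2 h until McFarland no. 1 turbidity. PAE = T − C, the time to a 1 log10 rise versus an unexposed growth control.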

Data set [9] concerns Staphylococcus aureus. The experiment in a line: Antimicrobial activity against vancomycin-intermediate-, methicillin-resistant Staphylococcus aureus 770 assessed as post-antibiotic effect at 10 times MIC pre-exposed to Telavancin for 1 hr by plate counting method. It counts as functional. In a few lines:
as §3

The subject of data set [10] is Enterococcus faecium. As to the kind of experiment: Antimicrobial activity against Enterococcus faecium HMC 588 assessed as post-antibiotic effect at 10 times MIC pre-exposed to Telavancin for 1 hr by plate counting method. It counts as functional. In a few lines: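 Organisms were suspended in Mueller-Hinton broth from overnight blood agar colonies at about 5 × 10^6 CFU/ml. Cultures were exposed to telavancin at 10× MIC for 1 h at 35°C in a shaking water bath, then diluted 1:1,000 to remove the drug, with an untreated growth control. Viable counts were taken before exposure, at 0 h, then every 2 h until McFarland no. 1 turbidity. PAE = T − C, the time to a 1 log10 rise. Two experiments.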

Data set [11] relates to Staphylococcus aureus. As to the kind of experiment: Antimicrobial activity against vancomycin-susceptible-, methicillin-resistant Staphylococcus aureus ATCC 33591 assessed as time required to induce sub-MIC effect at 0.2 times MIC exposed for 2 hrs by plate counting method. It counts as functional. The essentials: (§4)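 Sub-MIC effect: cultures not preexposed to drug were diluted and handled as in the PA-SME procedure in Mueller-Hinton broth with final 0.2, 0.3 or 0.4× MIC, plus a drug-free control. Viable plate counts were taken every 2 h until McFarland 1 turbidity. Duration was derived from growth curves. Two experiments were run, each with a new inoculum.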

In data set [12] the test system is Staphylococcus aureus. As to the kind of experiment: Antimicrobial activity against vancomycin-susceptible-, methicillin-resistant Staphylococcus aureus 1307 assessed as time required to induce sub-MIC effect at 0.2 times MIC exposed for 2 hrs by plate counting method. It counts as functional. In a few lines: as §4
Data set [13] deals with Staphylococcus aureus. The experiment in a line: Antimicrobial activity against vancomycin-intermediate-, methicillin-resistant Staphylococcus aureus 555 assessed as time required to induce sub-MIC effect at 0.2 times MIC […] by plate counting method. It counts as functional. The essentials:
(§5)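 SME, viable plate count method: no prior drug exposure. About 5 × 10^6 CFU/ml in Mueller-Hinton broth at 35°C received 0.2, 0.3 or 0.4× MIC, alongside a drug-free tube. Counts were taken at the start, then every 2 h until McFarland no. 1 turbidity, as log10 CFU/ml against time. Two separate experiments, each with a new inoculum.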

For data set [14], the system named is Staphylococcus aureus. The experiment in a line: Antimicrobial activity against vancomycin-intermediate-, methicillin-resistant Staphylococcus aureus 1984 assessed as time required to induce sub-MIC effect at 0.2 times MIC […] by plate counting method. It counts as functional. The essentials: as §5
Data set [15] concerns Enterococcus faecalis. As to the kind of experiment: Antimicrobial activity against Enterococcus faecalis ATCC 29212 assessed as time required to induce sub-MIC effect at 0.2 times MIC exposed for 2 hrs by plate counting method. The class given is functional. The essentials: as §1
In data set [16] the test system is Staphylococcus aureus. As to the kind of experiment: Antimicrobial activity against vancomycin-susceptible-, methicillin-resistant Staphylococcus aureus 1130 assessed as time required to induce sub-MIC effect at 0.3 times MIC exposed for 2 hrs by plate counting method. It counts as functional. The essentials:
as §4

For data set [17], the system named is Staphylococcus aureus. As to the kind of experiment: Antimicrobial activity against heterogenous vancomycin-intermediate-, methicillin-resistant Staphylococcus aureus 873 assessed as time required to induce sub-MIC effect at 0.3 times MIC […] by plate counting method. The class given is functional. In a few lines:
as §5

The test system of data set [18] is Staphylococcus aureus. As to the kind of experiment: Antimicrobial activity against heterogenous vancomycin-intermediate-, methicillin-resistant Staphylococcus aureus 618 assessed as time required to induce sub-MIC effect at 0.3 times MIC […] by plate counting method. It counts as functional. The essentials: as §5
Data set [19] concerns Staphylococcus aureus. The experiment in a line: Antimicrobial activity against vancomycin-intermediate-, methicillin-resistant Staphylococcus aureus 1984 assessed as time required to induce sub-MIC effect at 0.3 times MIC exposed for 2 hrs by plate counting method. It counts as functional. The essentials:
as §5

The subject of data set [20] is Streptococcus pyogenes. As to the kind of experiment: Antimicrobial activity against Streptococcus pyogenes HMC 414 assessed as time required to induce post antibiotic sub-MIC effect at 0.3 times MIC exposed for […] by plate counting method. It counts as functional. In a few lines:
as §2

The subject of data set [21] is Staphylococcus aureus. The experiment in a line: Antimicrobial activity against vancomycin-susceptible-, methicillin-resistant Staphylococcus aureus 1307 assessed as time required to induce sub-MIC effect at 0.4 times MIC exposed for 2 hrs by plate counting method. It counts as functional. The essentials: as §4

As to `CCCCCCCCCCNCCN[C@@]1(C)C[C@H](O[C@H]2[C@H](Oc3c4cc5cc3Oc3ccc(cc3Cl)[C@@H](O)[C@@H](NC(=O)[C@@H](CC(C)C)NC)C(=O)N[C@@H](CC(N)=O)C(=O)N[C@H]5C(=O)N[C@H]3C(=O)N[C@H](C(=O)N[C@H](C(=O)O)c5cc(O)c(CNCP(=O)(O)O)c(O)c5-c5cc3ccc5O)[C@H](O)c3ccc(c(Cl)c3)O4)O[C@H](CO)[C@@H](O)[C@@H]2O)O[C@@H](C)[C@H]1O` [TELAVANCIN], the MIC (commonly the lowest concentration found to suppress growth) in data set [1] came out at 0.12 µg/mL (≈ 0.0684 µM); in [6], 0.25 µg/mL (≈ 0.142 µM). For the same compound, the PAE is 8.8 h in [2]; 10.3 h in data set [3]; > 10.7 h in [4]; 1.8 h in data set [7]; 1.2 h in [8]; 1.6 h in [9]. In addition, the PAE in [10] is 1.2 h; in data set [11], 0.3 h; in data set [12], 1 h; in [13], 0.3 h; in [14], 1 h; in data set [15], 0.7 h. The PAE was 2 h in data set [16]; 0.5 h in [17]; 1.5 h in data set [18]; 2.6 h in data set [19]; > 10.7 h in [20]; 6.3 h in [21]. In data set [5], the fraction unbound was ≤ 0.1.
